For 21 molecules, IC50 results are on record in ChEMBL document CHEMBL4334478, “Isolation, Structural Elucidation, Optical Resolution, and Antineuroinflammatory Activity of Phenanthrene and 9,10-Dihydrophenanthrene Derivatives from Bletilla striata” (J Nat Prod, 2019).

One may read the IC50 as the concentration that inhibits the measured activity by half.

The subject of the first test is BV-2. Nature of the test: Antineuroinflammatory activity against mouse BV2 cells assessed as inhibition of LPS-induced NO production incubated for 24 hrs by Griess assay. It is filed as functional, cell-based. The following applies: Mus musculus, BV-2, 24 h; read-out: IC50. The method in brief:
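Griess read-out of nitrite in LPS-stimulated BV-2 microglia, with cell viability checked in parallel by MTT. Minocycline served as positive control. IC50 values are reported as mean ± SEM.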
Background: Griess reagent forms a coloured azo dye with nitrite.
With `COc1c(O)ccc2c1ccc1c(-c3c(O)cc(OC)c4c3ccc3c(OC)c(O)ccc34)c(O)cc(OC)c12`, the IC50 stood at 1 µM. The same measure, in the same setting: then `COc1cc(O)c2c(c1Cc1ccc(O)cc1)CCc1cc(O)ccc1-2`, with 12 to 30 µM.

Take `COc1cc(O)c2c(c1-c1c(OC)cc(O)c3c1CCc1cc(O)ccc1-3)CCc1cc(O)ccc1-2`: the IC50 stood at 39.4 µM.

With `COc1cc(O)c(Cc2ccc(O)cc2)c2ccc3cc(O)ccc3c12`, the IC50 was determined as 30.2 µM. Turning to `COc1cc(O)cc(CCc2cccc(O)c2)c1-c1c(OC)cc(O)c2c1CCc1cc(O)ccc1-2`, the half-maximal inhibitory concentration (IC50) is 1.9 µM.

Regarding `COc1cc(O)cc2c1-c1cc(-c3c(O)cc(OC)c4c3ccc3cc(O)ccc34)c(O)cc1CC2`, the IC50 was 22.1 µM. On the same count and under the same terms, then `COc1cc(O)cc2c1-c1cc(-c3c(O)cc(OC)c4c3CCc3cc(O)ccc3-4)c(O)cc1CC2`, with 12 µM. As for `COc1cc2c(ccc3c(-c4c(O)cc(OC)c5c4ccc4cc(O)ccc45)c(O)cc(OC)c32)cc1O`, the half-inhibitory concentration (IC50) came out at 5 µM. Regarding `COc1c(Cc2ccc(O)cc2)c(O)cc2c1-c1ccc(O)cc1CC2`, the IC50 came to 34.6 µM.

With `COc1cc([C@@H]2Oc3cc(OC)c4c(c3[C@H]2CO)CCc2cc(O)ccc2-4)cc(OC)c1O`, the IC50 was determined as 18.5 µM. `COc1cc([C@H]2Oc3cc4c(cc3[C@@H]2COC(C)=O)-c2c(cc(O)cc2OC)CC4)ccc1O`: the IC50 was 24.8 µM.

On to `COc1c(O)c(O)cc2ccc3cc(O)ccc3c12`, for which the IC50 is 30 µM. Take `COc1ccc2c(ccc3c(Cc4ccc(O)cc4)c(O)cc(OC)c32)c1`: the IC50 is 82 µM. Take `OC[C@H]1O[C@@H](Oc2ccc(Cc3c(O)ccc4c3CCc3cc(O)ccc3-4)cc2)[C@H](O)[C@@H](O)[C@@H]1O`: the concentration for half-maximal inhibition (IC50) was found to be 17.9 µM. In the case of `COc1cc(CCc2cccc(O)c2)c(-c2c(O)cc(O)c3c2CCc2cc(O)ccc2-3)c(OC)c1`, the IC50 was 60.7 µM. In the case of `COc1ccc2c(c1O)CCc1c(Cc3ccc(O)cc3)c(O)cc(OC)c1-2`, the IC50 is 49 µM. For the molecule `COc1cc(O)cc2c1-c1ccc(O)cc1CC2`, the IC50 is 15.2 µM.

On to `COc1cc(O)c(-c2c(O)cc(OC)c3c2ccc2cc(O)ccc23)c2c1-c1ccc(O)cc1CC2` [CIRRHOPETALANTHRIN], for which the IC50 came to 46.8 µM.

For `COc1c(O)cc2c(c1OC)-c1ccc(O)cc1CC2` [ERIANTHRIDIN], the IC50 is 93.5 µM. Still for that read-out and setting: then `CN(C)c1ccc(O)c2c1C[C@H]1C[C@H]3[C@H](N(C)C)C(O)=C(C(N)=O)C(=O)[C@@]3(O)C(O)=C1C2=O` [MINOCYCLINE], with 27.2 to 35.7 µM.

The same test, now with this note: bv-2.
On to `COc1cc(O)c2c(ccc3cc(O)ccc32)c1-c1c(OC)cc(O)c2c1ccc1cc(O)ccc12`, for which the half-inhibitory concentration (IC50) entry was “Not Active”.
